High-throughput results deposited in PubChem BioAssay by several laboratories.
TLR4-MyD88 BLA: TLR4-MyD88 interaction inhibition in cells | HeLa CL3-4 TLR4/MyD88 BLA complementation, FRET ratio | inhibition, % at 8.4 µM | hit rate 0.18% among 200,000; in the data active = inhibition above about 25%;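 also: 0% = vehicle and 100% = reference inhibitor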
MC4R antag cAMP: antagonists of human melanocortin 4 receptor (MC4R); hit rate 0.48% among 360,000; MC4R-expressing cells, MTII-stimulated cAMP, LANCE TR-FRET; inhibition, % at 6.5 µM; P32245;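 active = inhibition above its plate's cutoff, the mean of tested wells on that plate plus 3 SD, cut at about 29% in these data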;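 also: 0% = Melanotan II alone and 100% = Melanotan II plus saturating MCL0020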
Target sequence (P32245 whole entry, looked up): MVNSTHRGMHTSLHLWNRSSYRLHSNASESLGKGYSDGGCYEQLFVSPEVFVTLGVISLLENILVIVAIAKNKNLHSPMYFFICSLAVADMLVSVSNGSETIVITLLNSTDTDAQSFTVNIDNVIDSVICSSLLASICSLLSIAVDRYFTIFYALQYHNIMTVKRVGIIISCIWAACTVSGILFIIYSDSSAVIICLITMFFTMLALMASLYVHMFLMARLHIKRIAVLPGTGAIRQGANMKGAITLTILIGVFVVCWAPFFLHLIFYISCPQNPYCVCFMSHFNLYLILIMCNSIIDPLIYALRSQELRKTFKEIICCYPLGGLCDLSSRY
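System: U2OS-MC4R stable cell line; Technique: Eu-cAMP/anti-cAMP TR-FRET, emission 671 nm; Repeats: single well per compound; Also added: Melanotan II; Dosing: one concentration, 6.5 µM nominal; Schedule: 30-min compound, 1-h challenge, 1-h detection, room temperature.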
TLR9-MyD88 inh: blocks human TLR9 binding to MyD88; Q9NR96+Q99836; inhibition, % at 4.98 µM; CHO BLA complementation TLR9-MyD88, CCF4 FRET ratio; hit rate 0.21% among 340,000;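 active = inhibition above the mean over all tested compounds plus 3 SD, cut at about 21% in these data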;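 also: 0% = DMSO only wells and 100% = clavulanate BLA inhibitor control wells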
MC4R barr agon: human MC4R agonism via beta-arrestin; P32245; U2OS MC4R beta-arrestin complementation, luminescence; percent of melanotan II response, DMSO zero; activation, % at 8.9 µM; hit rate 0.98% among 360,000; AID 540308;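 active = activation above a per-plate cutoff, the mean activation of sample wells on that plate plus 3 SD, cut at about 8% in these data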
NOD2-RIPK2 inh: blocks binding of human NOD2 to RIPK2; O43353; CHO BLA complementation NOD2-RIPK2, CCF4 ratio; inhibition, % at 4.98 µM; hit rate 0.38% among 360,000; AID 624267; in the data active = inhibition above about 21%;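 also: 0% = vehicle only and 100% = reference blocker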
beta cell repl: inducers of beta-cell replication in MIN6 cells | hit rate 0.29% among 330,000 | MIN6 cells proliferation, ATPlite luminescence, 48 h; cells starved in 0.2% serum; 100% = growth in 10% serum | proliferation, % at 10 µM | AID 2380;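 active = compounds whose signal lies at least 3.5 SD above the mean of all wells on their plate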;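 also: 0% = DMSO-treated cells in low-serum medium and 100% = 10% serum control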
TLR4-MyD88 conf: confirmation of human TLR4-MyD88 binding inhibitors | shares compounds with TLR4-MyD88 BLA | HeLa CL3-4 BLA complementation, CCF4 FRET ratio | inhibition, % at 8.4 µM | hit rate 50% among 350;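 active = mean inhibition across three repeat runs above about 25% carried over from the earlier screen, limit read from the data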;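 also: plate controls were DMSO only for no effect and clavulanic acid blocking BLA at full dose for full effect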
BLA inh HeLa: counter-screen for TLR4-MyD88 inhibitors: beta-lactamase reporter inhibitors; shares compounds with TLR4-MyD88 BLA; HeLa BLA reporter, CCF4 FRET ratio; inhibition, % at 8.4 µM; hit rate 63% among 350; AID 1237;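 active = mean inhibition over three repeats above about 26% taken from the earlier screen, limit read from the data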;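 also: HeLa cells stably expressing beta-lactamase reporter as counterscreen for TLR4-MyD88 inhibitors; 0% = DMSO and 100% = clavulanic acid full inhibition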
An asterisk follows results filed as active; x = no result shown. A selection: hits, their analogues and other compounds. The true share with any hit is near 2.1%.

SMILES | TLR4-MyD88 BLA | MC4R antag cAMP | TLR9-MyD88 inh | MC4R barr agon | NOD2-RIPK2 inh | beta cell repl | TLR4-MyD88 conf | BLA inh HeLa
Oc1ccc2ccccc2c1/C=N/Nc1nnc(-c2ncc[nH]2)c2ccccc12 | 33.0* | -38.3 | -6.4 | 1.6 | 0.9 | -6.0 | 21.7 | 49.7*
O=C(COc1ccc(S(=O)(=O)N2CCOCC2)cc1)NCc1ccccn1 | x | -0.8 | -2.4 | -0.3 | -3.3 | 0.1 | x | x
Cc1coc2c(C)c3oc(=O)cc(-c4ccccc4)c3cc12 | -4.3 | 10.8 | 4.0 | 2.4 | -0.6 | 0.0 | x | x
Cc1ccccc1OCC(=O)NNC(=O)Cn1[nH]c(=O)c2ccccc2c1=O | x | -7.2 | 7.1 | -2.0 | -19.0 | -2.2 | x | x
CCOc1ccc(NC(=O)/C(C#N)=C/c2ccc(N3CCCC3)c(C)c2)cc1 | 26.5* | -3.3 | 10.7 | 1.0 | 0.8 | x | 28.2* | 65.0*
O=C(Nc1ccc(Cl)cc1)OCc1ccccn1 | 7.8 | 3.4 | -10.6 | -0.7 | -8.2 | -4.1 | x | x
C[C@@H]1CN([C@H](C)CO)C(=O)c2cc(Br)cnc2O[C@@H]1CN(C)C(=O)C1CCOCC1 | x | 5.9 | -4.2 | 0.3 | 5.0 | x | x | x
CC(=O)c1sc2nc(-c3cccs3)cc(C(F)(F)F)c2c1N | 29.7* | -0.4 | 8.0 | -2.3 | -2.0 | 4.6 | 13.1 | 24.6
COc1ccc(C(=O)Nc2c(F)c(F)c(F)c(F)c2F)cc1OC | x | x | x | x | -6.7 | x | x | x
CCN(CC)c1ccc(/C=C(\C#N)c2nc(-c3cccs3)c(NC(C)=O)s2)cc1 | 27.9* | x | x | x | x | x | 27.9* | 50.9*
N#Cc1cccc2c1-c1ccccc1/C2=N/NC(N)=O | x | -9.4 | 4.2 | 0.0 | 4.4 | 1.3 | x | x
N/C(=N\OC(=O)c1cccc(C(F)(F)F)c1)c1cnccn1 | x | 3.2 | -1.3 | 0.2 | -8.4 | -2.0 | x | x
O=C(Nc1ccc2oc(-c3cccnc3)nc2c1)c1ccc([N+](=O)[O-])o1 | 29.9* | -14.5 | 4.4 | -1.8 | -0.2 | x | 15.7 | 8.4
Cc1ccc(/C=C2\CCC3=C2OC(N)=C(C#N)C3c2ccc(C)cc2)cc1 (centres undefined) | 34.1* | 8.8 | 11.0 | 4.7 | 10.7 | -5.4 | 28.6* | 65.7*
C=CCNc1sc(C(=O)c2ccccc2)c(N)c1C#N | -5.9 | 2.3 | -5.6 | -2.0 | -9.8 | 0.2 | x | x
Cc1[nH]c2ccccc2c1/C=N/NC(=O)c1ccccc1 | x | 1.5 | 2.7 | -2.2 | 4.1 | -1.8 | x | x
Cc1ccc(C)c(NS(=O)(=O)c2ccc(OCC(=O)NCc3ccco3)cc2)c1 | 26.4* | 11.7 | 2.5 | -0.1 | 2.7 | -0.7 | 3.3 | 1.0
CNC(=O)C1CCN(S(=O)(=O)c2c(C)noc2/C=C/c2ccc(OC)cc2)CC1 | x | 3.5 | -9.2 | 0.1 | -9.1 | 4.2 | x | x
CCCC1Cc2nc(N3CCCCC3)c(C#N)cc2CO1 (centres undefined) | 25.8* | 13.1 | 4.8 | 2.5 | -2.8 | -1.5 | -11.4 | 6.2
O=C(Cn1ncc(Cl)c(Cl)c1=O)N1CCc2ccccc21 | 27.0* | -12.0 | 14.2 | 2.6 | 20.8 | x | 24.4 | 4.7
CCCCC(CC)Cn1c2nc3ccccc3nc2c2c(=N)oc(C)nc21 (centres undefined) | 47.6* | x | x | x | x | x | -5.5 | -5.7
N#Cc1cccc(NC(=O)CSc2ccc3c4c(cccc24)C(=O)c2ccccc2-3)c1 | 53.8* | 4.2 | 20.5 | 0.2 | 13.0 | x | 35.5* | 65.3*
Cc1c(NC(=O)CSc2nnc(-c3cccc(Cl)c3)o2)c(=O)n(-c2ccccc2)n1C | 28.6* | 3.2 | -1.8 | -0.3 | -3.3 | 2.2 | 0.7 | 4.1
Cn1c(-c2ccc(C=O)s2)nc2c3ccccc3c3ccccc3c21 | 47.4* | 1.0 | 0.5 | 0.9 | 8.3 | -3.5 | 39.9* | 61.4*
C=CCNc1sc(C(=O)c2ccc(Br)s2)c(N)c1C#N | 36.6* | 5.0 | -2.7 | -1.9 | -3.3 | 0.3 | 20.2 | 55.4*
SMILES | TLR4-MyD88 BLA | MC4R antag cAMP | TLR9-MyD88 inh | MC4R barr agon | NOD2-RIPK2 inh | beta cell repl | TLR4-MyD88 conf | BLA inh HeLa
Fc1ccc(Br)cc1C1C=C(c2ccc(Br)s2)Nc2ncnn21 (centres undefined) | -4.4 | 11.1 | 9.7 | -0.6 | -2.0 | -1.3 | x | x
CN(C)C=Nc1c(Br)cc(Br)c2nonc12 | 25.2* | 4.8 | 6.2 | 0.2 | -1.4 | 0.8 | 21.2 | 35.4*
O=C(NCc1ccc(-c2csnn2)cc1)c1cccs1 | x | 10.7 | -2.6 | 1.4 | 0.1 | -1.9 | x | x
COc1cc(-c2cnc3c(NC=O)cc(-c4ccccc4)cn23)cc(OC)c1OC | x | -53.5 | x | 5.4 | 8.9 | x | x | x
CCc1cc2ccc(OC)cc2nc1SCC(=O)NNC(=O)c1ccco1 | -5.5 | 2.0 | 1.4 | -2.0 | 2.6 | -0.3 | x | x
CNc1ccccc1C(=O)OCC(=O)N1CCc2ccccc2C1 | x | 5.8 | 5.5 | -2.0 | 7.7 | x | x | x
COc1ccc(-c2cnc3c(NC=O)cc(-c4ccc(C(=O)N5CCOCC5)cc4)cn23)cc1OC | x | -15.0 | x | 6.0 | -5.9 | x | x | x
CN(C)CCCN(C(=O)c1cc(-c2cccs2)nc2ccccc12)c1nc2c(F)cccc2s1 | x | 3.8 | -9.7 | -0.2 | 9.5 | -7.2 | x | x
O=C(NCc1ccccc1)c1nc(-c2c(F)cccc2F)oc1-c1ccccc1 | x | x | x | x | -6.8 | x | x | x
CCn1c2ccccc2c2cc(NC(=O)COc3ccc(OC)cc3)ccc21 | 0.0 | 16.2 | -0.5 | 3.9 | -11.6 | -3.7 | x | x
O=C(NCCCc1ccccc1)c1ccccc1 | 26.3* | -1.3 | -1.6 | -0.1 | -11.3 | -0.7 | -9.4 | -3.1
O=C(COC(=O)CCNS(=O)(=O)c1ccccc1)Nc1ccc(OC(F)F)cc1 | x | 7.0 | -13.9 | 1.3 | 3.1 | 0.2 | x | x
CN(C)c1ccc(/C=C/c2cc[n+](C)cc2)cc1 | 26.3* | -36.8 | 3.3 | -0.9 | 0.6 | -4.4 | 10.7 | 20.9
CC(=O)c1ccc(O)c(CSC2=NCCS2)c1 | -17.3 | -1.2 | -9.2 | 0.4 | 0.0 | 0.6 | x | x
Cc1ccc(S(=O)(=O)Oc2ccccc2-c2ccccc2)cc1 | x | -5.3 | -7.8 | 0.2 | -9.8 | x | x | x
CCCOC(=O)c1ccc(S(N)(=O)=O)o1 | 26.8* | 1.1 | 0.3 | -0.6 | -2.6 | -1.4 | -8.4 | 0.9
CNC(=O)c1sc(N2N=C3/C(=C/c4ccccc4)CCCC3C2c2ccccc2)nc1C (centres undefined) | 28.5* | 19.2 | 9.2 | -0.8 | 8.2 | -5.6 | 23.6 | 54.1*
COc1ccc(NC(=O)CSc2ccc3c4c(cccc24)C(=O)c2ccccc2-3)cc1 | 33.1* | 8.7 | -13.8 | 1.6 | 7.1 | -4.5 | 23.8 | 14.0
